Activity calls are given as the source filed them. The calls are words filed in the database; no cut-off is given here. Square brackets hold non-standard residues; d marks the D form. Peptide text beside a SMILES is read from it. * marks the point of attachment. 1Nal = N[C@@H](Cc1cccc2ccccc12)C(=O)O; 2Nal = N[C@@H](Cc1ccc2ccccc2c1)C(=O)O; Cbz = O=C(OCc1ccccc1)*
Experiments:
EMT6 [1] = assay: Inhibition of proteasome in mouse EMT6 cell lysate assessed as cleavage of Suc-leu-leu-val-Tyr-AMC at 100 nM after 60 mins; set-up: scale not given: the % may be the effect or the level left
J558L [2] = assay: Inhibition of proteasome in mouse J558L cell lysate assessed as cleavage of Suc-leu-leu-val-Tyr-AMC at 100 nM after 60 mins; set-up: scale not given: the % may be the effect or the level left
EMT6 [3] = assay: Inhibition of proteasome in mouse EMT6 cell lysate assessed as cleavage of Suc-leu-leu-val-Tyr-AMC at 100 nM after 30 mins; set-up: scale not given: the % may be the effect or the level left
EMT6 [4] = assay: Inhibition of proteasome in mouse EMT6 cell lysate assessed as cleavage of Suc-leu-leu-val-Tyr-AMC at 1000 nM after 60 mins; set-up: scale not given: the % may be the effect or the level left
J558L [5] = assay: Inhibition of proteasome in mouse J558L cell lysate assessed as cleavage of Suc-leu-leu-val-Tyr-AMC at 1000 nM after 15 mins; set-up: scale not given: the % may be the effect or the level left
EMT6 [6] = assay: Inhibition of proteasome in mouse EMT6 cell lysate assessed as cleavage of Suc-leu-leu-val-Tyr-AMC at 100 nM after 15 mins; set-up: scale not given: the % may be the effect or the level left
J558L [7] = assay: Inhibition of proteasome in mouse J558L cell lysate assessed as cleavage of Suc-leu-leu-val-Tyr-AMC at 100 nM after 30 mins; set-up: scale not given: the % may be the effect or the level left
J558L [8] = assay: Inhibition of proteasome in mouse J558L cell lysate assessed as cleavage of Suc-leu-leu-val-Tyr-AMC at 100 nM after 15 mins; set-up: scale not given: the % may be the effect or the level left
EMT6 [9] = assay: Inhibition of proteasome in mouse EMT6 cell lysate assessed as cleavage of Suc-leu-leu-val-Tyr-AMC at 1000 nM after 15 mins; set-up: scale not given: the % may be the effect or the level left
EMT6 [10] = assay: Inhibition of proteasome in mouse EMT6 cell lysate assessed as cleavage of Suc-leu-leu-val-Tyr-AMC at 1000 nM after 30 mins; set-up: scale not given: the % may be the effect or the level left
J558L [11] = assay: Inhibition of proteasome in mouse J558L cell lysate assessed as cleavage of Suc-leu-leu-val-Tyr-AMC at 1000 nM after 30 mins; set-up: scale not given: the % may be the effect or the level left
J558L [12] = assay: Inhibition of proteasome in mouse J558L cell lysate assessed as cleavage of Suc-leu-leu-val-Tyr-AMC at 1000 nM after 60 mins; set-up: scale not given: the % may be the effect or the level left
J558L [13] = assay: Cytotoxicity against mouse J558L cells after 24 hrs by MTT assay; assay type: functional, cell-based
In short: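 Murine J558L myeloma cells grown in RPMI-1640 with 10% heat-inactivated FCS, antibiotics, 2-mercaptoethanol and 2 mM L-glutamine. Cells were seeded at 3 × 10³ per well and compounds were added the next day. MTT at 1 mg/mL was present for the last 4 h. Cells were lysed in SDS/DMF buffer at pH 4.7 overnight and read at 570 nm. Viability is (A_e − A_b)×100/(A_c − A_b), relative to medium-only cultures.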

[14] = Inhibition of chymotrypsin-like activity of 20S proteasome from human erythrocyte
In short: (§1)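 Substrates were Suc-Leu-Leu-Val-Tyr-AMC (chymotrypsin-like), Ac-Arg-Leu-Arg-AMC (trypsin-like) and Z-Leu-Leu-Glu-βNA (PGPH). Hydrolysis was read by fluorescence at ex 355 / em 460 nm against DMSO solvent controls.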

[15] = Inhibition of peptidylglutamyl peptide hydrolyzing-like activity of 20S proteasome from human erythrocyte
In short: as §1

[16] = Inhibition of trypsin-like activity of 20S proteasome from human erythrocyte
In short: as §1

EMT6 [17] = assay: Cytotoxicity against mouse EMT6 cells after 24 hrs by crystal violet staining
[18] = Inhibition of 20S proteasome from human erythrocyte
In short: as §1

| SMILES | Activity (EMT6 [1]) | Activity (J558L [2]) | Activity (EMT6 [3]) | Activity (EMT6 [4]) | Activity (J558L [5]) | Activity (EMT6 [6]) | Activity (J558L [7]) | Activity (J558L [8]) | Activity (EMT6 [9]) | Activity (EMT6 [10]) | Activity (J558L [11]) | Activity (J558L [12]) | Activity (J558L [13]) | IC50 [14] | IC50 [15] | IC50 [16] | Activity (EMT6 [17]) | Ki [18] |
| --- | --- | --- | --- | --- | --- | --- | --- | --- | --- | --- | --- | --- | --- | --- | --- | --- | --- | --- |
| CC(C)CC(NC(=O)[C@H](CC(C)C)NC(=O)OCc1ccccc1)C(=O)N[C@@H](C=O)CC(C)C (stereo in doubt; (+)) [listing 1 of 2 here] | 99% | 107% | 103% | 106% | 107% | 110% | 105% | 104% | 118% | 111% | 106% | 106% |  |  |  |  |  |  |
| CC(C)CC(NC(=O)[C@@H](CC(C)C)NC(=O)OCc1ccccc1)C(=O)N[C@H](C=O)CC(C)C (stereo in doubt) [listing 1 of 2 here] | 84% | 82% | 85% | 67% | 30% | 87% | 77% | 71% | 61% | 61% | 40% | 53% |  |  |  |  |  |  |
| CC(C)C[C@@H](C=O)NC(=O)[C@@H](CC(C)C)NC(=O)[C@H](CC(C)C)NC(=O)OCc1ccccc1 | 31% | 50% | 22% | 13% | 11% | 17% | 36% | 25% | 5% | 7% | 21% | 38% | inactive | 0.22 µM | 2.95 µM | 34.4 µM | inactive |  |
| CC(C)C[C@@H](C=O)NC(=O)[C@H](Cc1cccc2ccccc12)NC(=O)[C@H](Cc1ccc2ccccc2c1)NC(=O)OCc1ccccc1 (Cbz-[2Nal]-[1Nal]-Leu-aldehyde) |  |  |  |  |  |  |  |  |  |  |  |  |  |  |  |  |  | 0.015 nM |
| CC(C)C[C@H](C=O)NC(=O)[C@@H](CC(C)C)NC(=O)[C@@H](CC(C)C)NC(=O)OCc1ccccc1 | 91% | 89% | 90% | 78% | 58% | 90% | 89% | 87% | 62% | 70% | 66% | 71% |  | 9.81 µM | 11.3 µM | > 100 µM |  |  |
| CC(C)C[C@H](NC(=O)[C@@H](CC(C)C)NC(=O)OCc1ccccc1)C(=O)N[C@@H](C=O)CC(C)C |  | 112% |  |  | 102% |  | 110% | 100% |  |  | 96% | 99% |  | > 100 µM | > 100 µM | > 100 µM |  |  |
| CC(C)CC(NC(=O)[C@@H](CC(C)C)NC(=O)OCc1ccccc1)C(=O)N[C@H](C=O)CC(C)C (stereo in doubt) [listing 2 of 2 here] |  |  |  |  |  |  |  |  |  |  |  |  |  | 1.79 µM | 17.2 µM |  |  |  |
| CC(C)CC(NC(=O)[C@@H](CC(C)C)NC(=O)OCc1ccccc1)C(=O)N[C@H](C=O)CC(C)C (single isomer, unassigned; (+)) [listing 1 of 2 here] |  |  |  |  |  |  |  |  |  |  |  |  |  | > 100 µM | > 100 µM | > 100 µM |  |  |
| CC(C)CC(NC(=O)[C@H](CC(C)C)NC(=O)OCc1ccccc1)C(=O)N[C@@H](C=O)CC(C)C (stereo in doubt; (+)) [listing 2 of 2 here] |  |  |  |  |  |  |  |  |  |  |  |  |  | > 100 µM | > 100 µM | > 100 µM |  |  |
| CC(C)C[C@@H](C=O)NC(=O)[C@H](CC(C)C)NC(=O)[C@H](CC(C)C)NC(=O)OCc1ccccc1 (stereo in doubt; 2) | 35% | 60% | 25% | 19% | 15% | 20% | 44% | 32% | 12% | 14% | 25% | 44% |  |  |  |  |  |  |
| CC(C)CC(NC(=O)[C@H](CC(C)C)NC(=O)OCc1ccccc1)C(=O)N[C@@H](C=O)CC(C)C (stereo in doubt; (-)) [listing 1 of 2 here] |  |  |  |  |  |  |  |  |  |  |  |  |  | 0.97 µM | 22.8 µM | 91.3 µM |  |  |
| CC(C)C[C@@H](C=O)NC(=O)[C@H](CC(C)C)NC(=O)[C@H](CC(C)C)NC(=O)OCc1ccccc1 (stereo in doubt) | 86% | 95% | 77% | 50% | 71% | 71% | 91% | 84% | 29% | 37% | 72% | 74% |  |  |  |  |  |  |
| CC(C)C[C@@H](C=O)NC(=O)[C@H](CC(C)C)NC(=O)[C@H](CC(C)C)NC(=O)OCc1ccccc1 (stereo in doubt) [MG-132] |  |  |  |  |  |  |  |  |  |  |  |  |  | 5.46 µM | > 100 µM | > 100 µM |  |  |
| CC(C)C[C@@H](C=O)NC(=O)[C@H](CC(C)C)NC(=O)[C@H](CC(C)C)NC(=O)OCc1ccccc1 (stereo in doubt; 2) [MG-132] |  |  |  |  |  |  |  |  |  |  |  |  |  | 0.89 µM | 5.7 µM | 104 µM |  | 4 nM |
| CC(C)CC(NC(=O)[C@H](CC(C)C)NC(=O)OCc1ccccc1)C(=O)N[C@@H](C=O)CC(C)C (stereo in doubt; (-)) [listing 2 of 2 here] | 91% | 94% | 91% | 53% | 55% | 95% | 93% | 92% | 44% | 46% | 64% | 77% |  |  |  |  |  |  |
| CC(C)CC(NC(=O)[C@@H](CC(C)C)NC(=O)OCc1ccccc1)C(=O)N[C@H](C=O)CC(C)C (single isomer, unassigned; (+)) [listing 2 of 2 here] | 95% | 123% | 95% | 99% | 114% | 97% | 118% | 115% | 104% | 100% | 117% | 121% |  |  |  |  |  |  |
| CC(C)C[C@H](NC(=O)[C@H](Cc1ccccc1)NC(=O)c1cnccn1)B(O)O [BORTEZOMIB] |  |  |  |  |  |  |  |  |  |  |  |  |  |  |  |  |  | 0.62 nM |

Source: ChEMBL document CHEMBL1156267, “Studies of the synthesis of all stereoisomers of MG-132 proteasome inhibitors in the tumor targeting approach” (J Med Chem, 2010)
